PubChem BioAssay
The source made the active and inactive calls.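 Rule for the calls: active = GFP response above 150% of the DMSO control; inconclusive = fewer than 70 events counted in any yeast strain; inactive = the rest.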

Assay: LAP4-GFP expression modulators in yeast, confirmation, cell-based, cherry picks, flow cytometry, mother/daughter gates (AID 2271);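 note: ratio of sample to DMSO plate mean so 100% equals DMSO level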
Settings: S. cerevisiae LAP4-GFP strain, 3 h, at 10 µM, stronger effect = higher value, 100 means same as DMSO control
Summary of the method: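 System: GFP-fusion yeast strain; Incubation: compound exposure 3 h at 30 °C, end-over-end rotation; Measured by: GFP by flow cytometry; Read-out: median GFP fluorescence as percent of plate-mean DMSO wells; Medium: synthetic complete (SC) yeast growth medium; Compound: single test-compound dose, 10 µM final; Benchmarks: DMSO-only negative wells, rapamycin 400 ng/mL positive wells.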
In the case of `CCOC(=O)c1ccc(NC(=O)CCc2nc(-c3ccc(C)cc3)no2)cc1`, the GFP response relative to DMSO was 98.2% (inactive).
In the case of `Cc1cccc(N2C(=O)C(Cl)=C(Nc3c(C)n(C)n(-c4ccccc4)c3=O)C2=O)c1C`, the GFP response relative to DMSO was 103% (inactive).
With `Cc1noc2ncnc(Sc3ccc(Cl)cc3)c12` the GFP response relative to DMSO was 140% (inactive).
With `CCN(CC)c1ccc(/C=C/c2cccc[n+]2C)c(OC)c1` the GFP response relative to DMSO was 113% (inactive).
For `CC1=NOC(=O)/C1=C\c1ccc(-c2cc(Cl)ccc2Cl)o1`, the GFP response relative to DMSO was 195% (active).
In the case of `CCCN(c1ccccc1F)S(=O)(=O)c1cc(-c2cc(C)no2)ccc1OC`, the GFP response relative to DMSO was 97.9% (inactive).
For `COc1ccccc1-c1noc(CCC(=O)Nc2cccc(C)c2)n1`, the GFP response relative to DMSO was 96.5% (inactive).
With `O=C(c1ccc([N+](=O)[O-])o1)N1CCN(c2nc3ccc(F)cc3s2)CC1` the GFP response relative to DMSO was 111% (inactive).
For `COc1ccc(Br)cc1/C=C/C(=O)c1ccc(NC(C)=O)cc1`, the GFP response relative to DMSO was 89.4% (inactive).
With `CCOc1ccc(/C=C/C(=O)c2c(O)cc(C)oc2=O)cc1` the GFP response relative to DMSO was 120% (inactive).
In the case of `CN1CCN(C(c2ccc(C(F)(F)F)cc2)c2ccc3cccnc3c2O)CC1` (stereo unspecified), the GFP response relative to DMSO was 216% (active).
In the case of `O=C(NNC(=S)NC(=O)C12CC3CC(CC(C3)C1)C2)c1ccncc1`, the GFP response relative to DMSO was 137% (inactive).
With `Cc1ccccc1NC(=O)c1ccccc1` the GFP response relative to DMSO was 95.4% (inactive).
In the case of `Cc1cc(C(=O)Nc2nc(-c3ccccn3)cs2)ccc1[N+](=O)[O-]`, the GFP response relative to DMSO was 158% (active).
For `N/C(=N\OC(=O)c1cccc(Br)c1)c1ccccc1`, the GFP response relative to DMSO was 137% (inactive).
For `O=C(Nc1nccs1)C(c1ccccc1)N1CCCCC1` (stereo unspecified), the GFP response relative to DMSO was 93.1% (inactive).
